Data on 33 compounds can be found in ChEMBL document CHEMBL1136605, “Synthesis and biological activities of novel beta-carbolines as PDE5 inhibitors” (Bioorg Med Chem Lett, 2003).

Test [1] addresses T1, cGMP-specific 3',5'-cyclic phosphodiesterase (Homo sapiens, UniProt O76074). In words: Inhibition of PDE5 (Phosphodiesterase) from human corpus cavernosum. The procedure, abridged: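 Enzyme was PDE5 from human corpus cavernosum. Compounds were serially diluted in 100% DMSO and added to assay buffer at 2% DMSO final. […] Ki was derived, with IC50 instead for a few compounds. Values are means of three experiments.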

The target in test [2] is T1, cGMP-specific 3',5'-cyclic phosphodiesterase. In words: Inhibitory activity against PDE5 from human corpus cavernosum.
Test [3] relates to Canis familiaris. The experiment in a line: In vivo increased intracavernosal pressure in dogs after intravenous dose. Type of test: functional, Canis lupus familiaris. The procedure, abridged: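 Ascending intravenous doses given at 40-min intervals after control responses were established. Intracavernosal pressure (ICP) was evoked 15 min after each dose by pelvic nerve electrical stimulation at the same setting. Effect was taken as the ICP area under the curve at each stimulation minus the control-response AUC.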

The target in test [4] is Phosphodiesterase 2 and 5 (PDE2 and PDE5) (Homo sapiens) (UniProt O76074+O00408). The experiment in a line: Relative inhibition of PDE2 and PDE5 from human corpus cavernosum. Type of test: protein assay. Put shortly: (§1)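 Ratio of inhibition of a second human PDE to that of PDE5 from corpus cavernosum. PDE2 was from corpus cavernosum and PDE6 from retinal cone. Compounds were diluted in DMSO to 2% DMSO final. Ki was determined for each enzyme.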

For test [5], the species on record is Homo sapiens. The experiment in a line: Relative inhibition of PDE6 from human retinal cone and PDE5 from human corpus cavernosum. The procedure, abridged:
as §1

The term IC50 denotes the midpoint of a concentration-inhibition curve. In the case of `O=C(c1ccc(-c2ccc(Cl)cc2[N+](=O)[O-])o1)N1CCc2c([nH]c3ccccc23)C1c1ccc2c(c1)OCO2` (stereo not given), 0.105 µM corresponded to half-maximal inhibition in test [1] (IC50).

What is called Ki is the equilibrium dissociation constant of an inhibitor or competing ligand from its target. A lower Ki goes with a stronger hold on the target. In test [2], `Clc1ccc(-c2cnc(N3CCc4c([nH]c5ccccc45)C3c3ccc4c(c3)OCO4)nc2)cc1` (stereo not given) returned a Ki of 0.126 µM.

As a reminder, the ED50 is the midpoint of the dose-response relation. The low end stands for an effect at a small dose, the high end for a need for a large dose. `CCCc1nn(C)c2c(=O)[nH]c(-c3cc(S(=O)(=O)N4CCN(C)CC4)ccc3OCC)nc12` had an ED50 in test [3] of 0.0051 mg/kg.

On to `COc1ccc(-c2cnc(N3CCc4c([nH]c5ccccc45)C3c3ccc4c(c3)OCO4)nc2)cc1` (stereo in doubt; 15a), for which the inhibition constant (Ki) in test [2] came to 0.246 µM.

Take `O=C(c1ccc(-c2ccc(Cl)cc2[N+](=O)[O-])o1)N1CCc2c([nH]c3ccccc23)[C@H]1c1ccc2c(c1)OCO2`: half-maximal inhibition in test [1] (IC50) required 0.067 µM.

`COc1ccc(-c2cnc(N3CCc4c([nH]c5ccccc45)C3c3ccc4c(c3)CCO4)nc2)cc1` (stereo in doubt; 15f) returned a Ki in test [2] of 0.188 µM.

In the case of `COc1ccc(-c2cnc(N3CCc4c([nH]c5ccccc45)C3c3ccc4c(c3)CCO4)nc2)cc1` (stereo in doubt; 8f), affinity in test [2] was put at a Ki of 0.189 µM.

Turning to `Cc1ncc(-c2cnc(N3CCc4c([nH]c5ccccc45)C3c3ccc4c(c3)CCO4)nc2)n1C` (stereo not given), the Selectivity was above 4000 in test [4] and 187 in test [5].

In test [1], `O=C(c1ccc(-c2ccccc2)o1)N1CCc2c([nH]c3ccccc23)C1c1ccc2c(c1)OCO2` (stereo not given) gave an IC50 of 0.75 µM.

Turning to `COc1ccc(-c2cnc(N3CC(=O)c4c([nH]c5ccccc45)C3c3ccc4c(c3)OCO4)nc2)cc1` (stereo not given), in test [2], the Ki was 0.018 µM. It took a dose of 0.173 mg/kg to reach the 50% effect level in test [3] (ED50).

In test [2], `O=C(c1ccc(-c2cccc([N+](=O)[O-])c2)o1)N1CCc2c(sc3ccccc23)C1c1ccc2c(c1)OCO2` (stereo not given) came in with a Ki above 5 µM.

In the case of `O=C(c1ccc(-c2ccc(Cl)cc2[N+](=O)[O-])o1)N1CCc2c([nH]c3ccccc23)[C@@H]1c1ccc2c(c1)OCO2`, in test [1], the IC50 is above 10 µM.

As for `COc1ccc(-c2cnc(N3CC(=O)c4c([nH]c5ccccc45)C3c3ccc4c(c3)OCO4)nc2)cc1OC` (stereo not given), the results for the Selectivity in test [4] and in test [5] were 23000 and 4, respectively.

As for `CC(=O)Nc1ccc(-c2ccc(C(=O)N3CCc4c([nH]c5ccccc45)C3c3ccc4c(c3)OCO4)o2)cc1` (stereo not given), the Ki in test [2] was 0.0642 µM.

As to `O=C(c1ccc(-c2ccc([N+](=O)[O-])cc2)o1)N1CCc2c([nH]c3ccccc23)C1c1ccc2c(c1)OCO2` (stereo not given), the Ki in test [2] came to 0.0775 µM.

As for `c1ccc2c3c([nH]c2c1)C(c1ccc2c(c1)CCO2)N(c1ncc(-c2ccc(OCCN4CCCC4)cc2)cn1)CC3` (stereo not given), the Ki in test [2] was above 1 µM.

Regarding `O=C(O)CCCC(=O)Nc1cccc(-c2ccc(C(=O)N3CCc4c([nH]c5ccccc45)C3c3ccc4c(c3)OCO4)o2)c1` (stereo not given), the IC50 in test [1] came to 0.095 µM.

`CC(=O)Nc1cccc(-c2ccc(C(=O)N3CCc4c([nH]c5ccccc45)C3c3ccc4c(c3)OCO4)o2)c1` (stereo not given) gave a Ki in test [2] of 0.0506 µM.

Turning to `Nc1ccc(-c2ccc(C(=O)N3CCc4c([nH]c5ccccc45)C3c3ccc4c(c3)OCO4)o2)cc1` (stereo not given), the Ki in test [2] came to 0.123 µM.

`O=C(c1ccc(-c2cccc(C(F)(F)F)c2)o1)N1CCc2c([nH]c3ccccc23)C1c1ccc2c(c1)OCO2` (stereo not given): in test [2], the affinity, expressed as Ki, was 0.126 µM.

For the compound `O=C(c1ccc(-c2cccc([N+](=O)[O-])c2)o1)N1CCc2c([nH]c3ccccc23)C1c1ccc2c(c1)OCO2` (stereo not given), the Ki in test [2] was 0.13 µM.

Compound `COc1ccc(-c2cnc(N3CCc4c([nH]c5ccccc45)C3c3ccc4c(c3)OCO4)nc2)cc1` (stereo in doubt; 8a) yielded a Ki in test [2] of 0.246 µM.

The compound `COc1ccc(-c2cnc(N3CCc4c([nH]c5ccccc45)C3c3ccc(OC)c(OC)c3)nc2)cc1` (stereo not given) displayed a Ki in test [2] above 10 µM.

In the case of `O=C(O)CCCC(=O)Nc1ccc(-c2ccc(C(=O)N3CCc4c([nH]c5ccccc45)C3c3ccc4c(c3)OCO4)o2)cc1` (stereo not given), in test [1], the 50% inhibitory concentration (IC50) came out at 0.1 µM.

On to `Cc1ccc(-c2cnc(N3CCc4c([nH]c5ccccc45)C3c3ccc4c(c3)OCO4)nc2)cc1` (stereo not given), for which affinity in test [2] was put at a Ki of 0.543 µM.

As for `O=C(c1ccc(-c2ccccn2)o1)N1CCc2c([nH]c3ccccc23)C1c1ccc2c(c1)CCO2` (stereo not given), the Selectivity is 308 in test [4] and 32 in test [5]. Besides, the affinity in test [2] corresponds to a Ki of 0.0323 µM.

Regarding `Oc1ccc(-c2cnc(N3CCc4c([nH]c5ccccc45)C3c3ccc4c(c3)CCO4)nc2)cc1` (stereo not given), affinity in test [2] was put at a Ki of 0.154 µM.

For the compound `O=C(c1ccc(-c2ccccc2[N+](=O)[O-])o1)N1CCc2c([nH]c3ccccc23)C1c1ccc2c(c1)OCO2` (stereo not given), affinity in test [2] was put at a Ki of 0.219 µM.

As for `CS(=O)(=O)c1ccc(-c2cnc(N3CCc4c([nH]c5ccccc45)C3c3ccc4c(c3)OCO4)nc2)c([N+](=O)[O-])c1` (stereo not given), the Ki in test [2] stood at 0.132 µM.

The compound `Nc1cccc(-c2ccc(C(=O)N3CCc4c([nH]c5ccccc45)C3c3ccc4c(c3)OCO4)o2)c1` (stereo not given) registered a Ki in test [2] of 0.179 µM.

In the case of `CN1CCN(C(=O)c2ccc(-c3ccc(C(=O)N4CCc5c([nH]c6ccccc56)C4c4ccc5c(c4)CCO5)o3)cc2)CC1` (stereo not given), the results for the Selectivity in test [4] and in test [5] were above 10000 and 119, respectively. In test [2], this compound had a Ki of 0.00811 µM.

Consider `COc1ccc(-c2cnc(N3CC(O)c4c([nH]c5ccccc45)C3c3ccc4c(c3)OCO4)nc2)cc1OC` (stereo not given), for which, in test [2], the Ki is above 0.1 µM.

Take `FC(F)(F)c1cccc(-c2ccc(CN3CCc4c([nH]c5ccccc45)C3c3ccc4c(c3)OCO4)o2)c1` (stereo not given): the Ki in test [2] came out at 0.85 µM.
